Measurements from ChEMBL document CHEMBL4020752, “Synthesis and biological activity of new phthalimides as potential anti-inflammatory agents” (Bioorg Med Chem, 2017).
≈ marks a conversion by molar mass, not a printed value. Calls of active or inactive are those of the source. The calls are words filed in the database; no cut-off is given here.

Key:
RAW264.7 [1] = experiment: Anti-inflammatory activity in mouse RAW264.7 cells assessed as inhibition of LPS-induced NO production by measuring […] level at 20 ug/ml after 22 hrs by Griess assay (reference value: 25.31 uM); type: functional
Outline: (§1)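 RAW 264.7 cells seeded at 2×10^5/well, grown 24 h at 37 °C in 5% CO2, washed twice with PBS, given fresh medium, then exposed to LPS 1 µg/mL with or without test compound for 22 h. Nitrite in the medium read by Griess reagent at 540 nm against a sodium nitrite standard curve. IC50 obtained by nonlinear regression of % inhibition vs concentration. Means ± SD of three independent experiments.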

RAW264.7 [2] = experiment: Anti-inflammatory activity in mouse RAW264.7 cells assessed as inhibition of LPS-induced NO production by measuring remaining NO level at 20 ug/ml after 22 hrs by Griess assay relative to control; type: functional; outline: as §1
RAW264.7 [3] = experiment: Downregulation of LPS-stimulated TNF-alpha protein expression level in mouse RAW264.7 cells up to 20 ug/ml preincubated for 30 mins followed by LPS stimulation for 4 hrs by Western blot analysis; type: functional, cell-based
Outline: (§2)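 RAW 264.7 cells pretreated with a range of compound concentrations for 30 min, then stimulated with LPS 1 µg/mL for 4 h. Total protein extracted and cytokine levels analysed by western blotting.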

RAW264.7 [4] = experiment: Anti-inflammatory activity in mouse RAW264.7 cells assessed as inhibition of LPS-induced NO production after 22 hrs by Griess assay; type: functional, cell-based; outline: as §1
[5] = Cytotoxicity against mouse RAW264.7 cells assessed as survival at 40 ug/ml after 22 hrs by MTT assay relative to control; type: cell-based; conditions: read-out: Survival
Outline: (§3)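 RAW 264.7 cells were grown in DMEM with 10% heat-inactivated FBS at 37 °C and 5% CO₂, then plated at 2×10^5 per well for 24 h. After washing, cells received 1 µg/mL LPS with or without compound (up to 40 µg/mL) for 22 h. After the Griess read, MTT (final 500 µg/mL) was added for 3 h at 37 °C. Formazan was dissolved in DMSO and read at 570 nm, giving % survival versus control.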

RAW264.7 [6] = experiment: Downregulation of IkB-alpha level in LPS-stimulated mouse RAW264.7 cells up to 20 ug/ml preincubated with cells followed by LPS stimulation for 30 mins by Western blot analysis; type: functional, cell-based
Outline: (§4)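 Pretreatment with a range of compound concentrations for 30 min, then LPS 1 µg/mL for 30 min. IκBα, phospho-protein and related protein levels analysed by western blot.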

[7] = target: T1, Interferon regulatory factor 3 (Mus musculus) (UniProt P70671); experiment: Inhibition of LPS-stimulated IRF-3 phosphorylation at Ser-396 residue in mouse RAW264.7 cells up to 20 ug/ml preincubated for 30 mins followed by LPS stimulation for 30 mins by Western blot analysis; type: cell-based; outline: as §4
T1 sequence (whole entry): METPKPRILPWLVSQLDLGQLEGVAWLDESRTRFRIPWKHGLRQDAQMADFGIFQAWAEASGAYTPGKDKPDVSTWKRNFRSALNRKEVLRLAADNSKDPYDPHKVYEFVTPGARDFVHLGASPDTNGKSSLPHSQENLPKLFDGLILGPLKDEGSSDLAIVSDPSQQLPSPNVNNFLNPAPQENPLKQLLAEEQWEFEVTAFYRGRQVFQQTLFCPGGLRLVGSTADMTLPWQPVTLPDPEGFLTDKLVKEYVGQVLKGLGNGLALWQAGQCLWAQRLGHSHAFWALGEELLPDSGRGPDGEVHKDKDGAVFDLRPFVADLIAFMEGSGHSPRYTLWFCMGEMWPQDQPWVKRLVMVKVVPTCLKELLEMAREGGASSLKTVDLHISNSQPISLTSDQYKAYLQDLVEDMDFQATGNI

[8] = Cytotoxicity against mouse RAW264.7 cells assessed as survival up to 20 ug/ml after 22 hrs by MTT assay relative to control; type: cell-based; conditions: read-out: Survival; outline: as §3
RAW264.7 [9] = experiment: Downregulation of LPS-stimulated iNOS protein expression level in mouse RAW264.7 cells preincubated for 30 mins followed by LPS stimulation for 16 hrs by Western blot analysis; type: functional, cell-based
Outline: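 Cells pretreated with a range of compound concentrations for 30 min, then stimulated with LPS 1 µg/mL for 16 h. iNOS protein analysed by western blot.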

Mus musculus [10] = species: Mus musculus; experiment: Inhibition of IkB kinase in LPS-stimulated mouse RAW264.7 cells assessed as reduction in IkB-alpha phosphorylation up to 20 ug/ml preincubated with cells followed by LPS stimulation for 30 mins by Western blot analysis; outline: as §4
RAW264.7 [11] = experiment: Downregulation of LPS-stimulated IL-1beta protein expression level in mouse RAW264.7 cells up to 20 ug/ml preincubated for 30 mins followed by LPS stimulation for 4 hrs by Western blot analysis; type: functional, cell-based; outline: as §2
RAW264.7 [12] = experiment: Downregulation of LPS-stimulated iNOS mRNA expression level in mouse RAW264.7 cells preincubated for 30 mins followed by LPS stimulation for 4 hrs by RT-PCR method; type: functional, cell-based
RAW264.7 [13] = experiment: Upregulation of HO-1 protein level in LPS-stimulated mouse RAW264.7 cells at 20 ug/ml preincubated for 30 mins followed by LPS stimulation for 16 hrs by Western blot method; type: functional, cell-based
Outline: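 RAW 264.7 cells pretreated with compound for 30 min, then stimulated with LPS 1 µg/mL for 16 h. HO-1 protein measured by western blotting.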

RAW264.7 [14] = experiment: Downregulation of LPS-stimulated IL-1beta mRNA expression level in mouse RAW264.7 cells preincubated for 30 mins followed by LPS stimulation for 4 hrs by RT-PCR method; type: functional, cell-based
Outline: (§5)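 Cells pretreated with compound for 30 min, then stimulated with LPS 1 µg/mL for 4 h. Total RNA extracted and cytokine mRNA measured by real-time PCR. Means ± SD of triplicate tests.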

RAW264.7 [15] = experiment: Downregulation of IKKbeta level in LPS-stimulated mouse RAW264.7 cells up to 20 ug/ml preincubated with cells followed by LPS stimulation for 16 hrs by Western blot analysis; type: functional, cell-based
Outline: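 RAW 264.7 cells pretreated with a range of compound concentrations, then stimulated with LPS 1 µg/mL for 16 h. IKK protein analysed by western blotting.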

RAW264.7 [16] = experiment: Downregulation of IFN-beta mRNA level in LPS-stimulated mouse RAW264.7 cells up to 20 ug/ml preincubated with cells followed by LPS stimulation for 4 hrs by RT-PCR method; type: functional, cell-based; outline: as §5
Mus musculus [17] = species: Mus musculus; experiment: Inhibition of NF-kB transcriptional activity in LPS-stimulated mouse RAW264.7 cells up to 20 ug/ml preincubated for 2 hrs followed by LPS stimulation for 16 hrs by SEAP reporter gene assay
Outline: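 RAW-SEAP cells cultured 24 h, pretreated with compound for 2 h, then given LPS 1 µg/mL for 16 h. Supernatants heated at 65 °C for 5 min and reacted with buffer (2 M diethanolamine, 1 mM MgCl2, 500 µM MUP) in the dark at 37 °C for 1 h. Fluorescence read at ex 360/em 449 nm, normalized to protein, expressed relative to vehicle control without LPS.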

RAW264.7 [18] = experiment: Anti-inflammatory activity in mouse RAW264.7 cells assessed as inhibition of LPS-induced NO production by measuring […] level at 50 uM after 22 hrs by Griess assay (reference value: 25.31 uM); type: functional; outline: as §1
RAW264.7 [19] = experiment: Anti-inflammatory activity in mouse RAW264.7 cells assessed as inhibition of LPS-induced NO production by measuring remaining NO level at 50 uM after 22 hrs by Griess assay relative to control; type: functional; outline: as §1
RAW264.7 [20] = experiment: Anti-inflammatory activity in mouse RAW264.7 cells assessed as inhibition of LPS-induced NO production at 50 uM after 22 hrs by Griess assay relative to control; type: functional; conditions: RAW264.7, 22 h; outline: as §1

SMILES	Activity (RAW264.7 [1]) [µM]	Activity (RAW264.7 [2]) [%]	other results
COc1cc(OC)c2c(c1)C(=O)N(Cc1ccc(Br)cc1)C2=O	20.16	81.1	
CCCCCCCN1C(=O)c2cc(O)cc(O)c2C1=O	0.72	2.9	Activity (RAW264.7 [3]): Active; inhibition (RAW264.7 [4]): Dose-dependent effect; IC50 (RAW264.7 [4]; RAW264.7, 22 h): 8.7 mg/L (≈ 31.4 µM); viability at 22 h, 40 ug/ml [5]: 17%; Activity (RAW264.7 [6]): Active; inhibition [7]: Active; viability at 22 h [8]: > 95%; Activity (RAW264.7 [9]): Dose-dependent effect; inhibition (Mus musculus [10]): Active; Activity (RAW264.7 [11]): Active; Activity (RAW264.7 [12]): Dose-dependent effect; Activity (RAW264.7 [13]): Active; Activity (RAW264.7 [14]): Dose-dependent effect; Activity (RAW264.7 [15]): Active; Activity (RAW264.7 [16]): Active; inhibition (Mus musculus [17]): Active
COc1cc(OC)c2c(c1)C(=O)N(Cc1ccccc1F)C2=O	18.87	75.9	
COc1cc(OC)c2c(c1)C(=O)N(Cc1cccc(C)c1)C2=O	18.43	74.2	
CCCN1C(=O)c2cc(O)cc(O)c2C1=O	20.71	83.3	
CCN1C(=O)c2cc(OC)cc(OC)c2C1=O	10.81	43.5	
CCCCCCN1C(=O)c2cc(OC)cc(OC)c2C1=O	23.01	92.6	
Cc1cccc(CN2C(=O)c3cc(O)cc(O)c3C2=O)c1	10.36	41.7	
CCCCCCCN1C(=O)c2cc(OC)cc(OC)c2C1=O	20.99	84.5	
COc1cc(OC)c2c(c1)C(=O)N(CCOC(C)=O)C2=O	24.13	97.1	
O=C1c2cc(O)cc(O)c2C(=O)N1Cc1ccc(Br)cc1	8.04	32.4	
CCCN1C(=O)c2cc(OC)cc(OC)c2C1=O	23.24	93.5	
O=C1c2cc(O)cc(O)c2C(=O)N1Cc1ccccc1Br	9.65	38.8	
COc1cc(OC)c2c(c1)C(=O)N(CCOC(=O)CCl)C2=O	12.14	48.9	
COc1cc(OC)c2c(c1)C(=O)N(CC(C)C)C2=O	21.45	86.3	
O=C1c2cc(O)cc(O)c2C(=O)N1Cc1cccc(F)c1	10.46	42.1	

SMILES	Activity (RAW264.7 [1]) [µM]	Activity (RAW264.7 [2]) [%]	other results
CCCCN1C(=O)c2cc(O)cc(O)c2C1=O	18.24	73.4	
CC1CCN=C(N)S1.Cl (centres undefined)			Activity (RAW264.7 [18]): 0.5 µM; Activity (RAW264.7 [19]): 2%; inhibition at 50 µM (RAW264.7 [20]): 98%
COc1cc(OC)c2c(c1)C(=O)N(Cc1cccc(F)c1)C2=O	18.65	75.1	
CCCCN1C(=O)c2cc(OC)cc(OC)c2C1=O	19.7	79.3	
CC(C)N1C(=O)c2cc(O)cc(O)c2C1=O	20.47	82.4	
CCC(=O)OCCN1C(=O)c2cc(OC)cc(OC)c2C1=O	25.31	101.9	
CCCCCCN1C(=O)c2cc(O)cc(O)c2C1=O	1.98	8	
CC(C)CN1C(=O)c2cc(O)cc(O)c2C1=O	21.07	84.8	
COc1cc(OC)c2c(c1)C(=O)N(C(C)C)C2=O	24.34	97.9	
O=C1c2cc(O)cc(O)c2C(=O)N1Cc1ccccc1F	11.76	47.3	
CCCCCN1C(=O)c2cc(O)cc(O)c2C1=O	11.3	45.5	
CCN1C(=O)c2cc(O)cc(O)c2C1=O	21.12	85	
COc1cc(OC)c2c(c1)C(=O)N(CCO)C2=O	24.8	99.8	
COc1cc(OC)c2c(c1)C(=O)N(Cc1ccccc1Br)C2=O	20.79	83.7	
CCCCCN1C(=O)c2cc(OC)cc(OC)c2C1=O	18.6	74.8	
